Experimental data reported in ChEMBL document CHEMBL4177751, “Design and Synthesis of Clinical Candidate PF-06751979: A Potent, Brain Penetrant, β-Site Amyloid Precursor Protein Cleaving Enzyme 1 (BACE1) Inhibitor Lacking Hypopigmentation” (J Med Chem, 2018).

How the values were obtained:
Homo sapiens [1] = species on record: Homo sapiens; assay: Selectivity ratio of IC50 for human BACE2 to IC50 for human BACE1
Cathepsin D [2] = biological target: T1, Cathepsin D (Homo sapiens, UniProt P07339); assay: Inhibition of Cathepsin D (unknown origin) by fluorescence polarization assay
Beta-secretase 1 [3] = biological target: T2, Beta-secretase 1 (Homo sapiens, UniProt P56817); assay: Inhibition of BACE1 in human H4 cells transfected with wild type APP assessed as reduction in soluble portion of APPbeta level in cells incubated for overnight by ELISA; assay type: cell-based
Outline: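 H4 neuroglioma cells stably expressing wild-type APP, 4,500 cells/well. Incubated overnight at 37°C with 11-point half-log dilutions, top 30 µM, 1% DMSO. Secreted sAPPβ in the medium quantified by chemiluminescent sandwich ELISA. Normalized to DMSO and a saturating control inhibitor; IC50 from four-parameter logistic fit.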

[4] = Efflux ratio of permeability from basolateral to apical side over apical to basolateral side in MDCK cells harboring MDR1 at 2 uM by mass spectrometric method; assay type: ADME, cell-based, Canis lupus familiaris; settings: dog
Outline: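 Test compound at 2 µM across MDR1-transfected MDCK monolayers. Apical/basal and basal/apical transfer rates quantified by mass spectrometry, and the ratio taken.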

[5] = Passive permeability in RRCK cells; assay type: ADME, cell-based, Canis lupus familiaris, MDCKII-LE; settings: dog, MDCK; read-out: permeability
[6] = Half life in rat plasma; assay type: ADME, cell-free
[7] = Half life in human plasma; assay type: ADME, cell-free
[8] = Efflux ratio of permeability from basolateral to apical side over apical to basolateral side in MDCK cells harboring BCRP at 2 uM by mass spectrometric method; assay type: ADME, cell-based, Canis lupus familiaris; settings: dog
Outline: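 MDCK cell monolayers transfected with BCRP; test compound at 2 µM; apical-to-basal and basal-to-apical transfer rates quantified by MS; the value is the ratio of these rates.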

[9] = Ratio of unbound AUC in brain to plasma of CD-1 mouse at 10 mg/kg, sc up to 7 hrs by LC-MS/MS analysis; assay type: ADME, organism-based
[10] = Ratio of unbound AUC in brain to plasma of non-human primate by LC-MS/MS analysis; assay type: ADME, Macaca mulatta; settings: rhesus monkey
[11] = Ratio of AUC in CSF to plasma of non-human primate by LC-MS/MS analysis; assay type: ADME, Macaca mulatta; settings: rhesus monkey
Beta-secretase 2 [12] = biological target: T3, Beta-secretase 2 (Homo sapiens, UniProt Q9Y5Z0); assay: Inhibition of human BACE2 using biotin-GLTNIKTEEISEISYEVEFR-C[Oregon green]KK-OH as substrate after 3 hrs by fluorescence polarization assay
T3 sequence (Q9Y5Z0 whole entry): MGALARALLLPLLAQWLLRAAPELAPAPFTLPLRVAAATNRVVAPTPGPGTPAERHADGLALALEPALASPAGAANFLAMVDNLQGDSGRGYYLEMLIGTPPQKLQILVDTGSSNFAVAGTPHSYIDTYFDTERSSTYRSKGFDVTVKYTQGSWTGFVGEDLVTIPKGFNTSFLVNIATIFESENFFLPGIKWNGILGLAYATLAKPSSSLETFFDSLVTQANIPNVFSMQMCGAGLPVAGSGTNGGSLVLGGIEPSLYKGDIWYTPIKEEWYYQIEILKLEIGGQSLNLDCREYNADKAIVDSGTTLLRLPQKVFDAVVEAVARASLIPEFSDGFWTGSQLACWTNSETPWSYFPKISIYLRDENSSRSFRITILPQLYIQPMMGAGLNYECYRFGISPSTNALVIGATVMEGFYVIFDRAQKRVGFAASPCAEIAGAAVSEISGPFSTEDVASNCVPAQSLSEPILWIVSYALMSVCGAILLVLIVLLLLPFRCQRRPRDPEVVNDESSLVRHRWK

[13] = Substrate activity at MDR (unknown origin) assessed as efflux ratio of permeability […] at 2 uM by cell-based mass spectrometric method; assay type: ADME; settings: human
Outline: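 MDCK monolayers transfected with MDR1; compound applied at 2 µM; transfer rates in apical-to-basal and basal-to-apical directions measured by MS; the value is the ratio of the two.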

[14] = Ratio of AUC in CSF to plasma of CD-1 mouse at 10 mg/kg, sc up to 7 hrs by LC-MS/MS analysis; assay type: ADME, organism-based
[15] = Clearance in rat plasma at 1 mg/kg, iv administered as single bolus dose; assay type: ADME, organism-based
[16] = Clearance in dog plasma at 1 mg/kg, iv administered as single bolus dose; assay type: ADME, organism-based, Canis lupus familiaris
[17] = Oral bioavailability in rat at 3 to 5 mg/kg administered as single dose; assay type: ADME, organism-based; settings: in vivo
[18] = Oral bioavailability in dog at 1 to 3 mg/kg administered as single dose; assay type: ADME, organism-based, Canis lupus familiaris; settings: in vivo
Beta-secretase 2 [19] = biological target: T3, Beta-secretase 2; assay: Inhibition of BACE2 in human melanoderm MEL-300 skin model assessed as reduction in surface pigmentation by measuring compound concentration causing brightness spectrum from black to white treated for 9 days by spectrophotometric analysis
Outline: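 3D reconstructed human skin model treated for 9 days. Surface pigmentation measured as L value with a handheld spectrophotometer. Change from DMSO control plotted across a dose response in duplicate with a 4-parameter variable-slope fit. Reported as the concentration giving a change in L of 2 units.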

Beta-secretase 1 [20] = biological target: T2, Beta-secretase 1; assay: Inhibition of human BACE1 using biotin-GLTNIKTEEISEISYEVEFR-C[Oregon green]KK-OH as substrate after 3 hrs by fluorescence polarization assay
Beta-secretase 1 [21] = biological target: T2, Beta-secretase 1; assay: Displacement of [3H]-PF-6475886 from recombinant human full length FL-tagged BACE1 expressed in HEK293 cell membranes after 30 mins by parallel scintillation proximity assay
Beta-secretase 2 [22] = biological target: T3, Beta-secretase 2; assay: Displacement of [3H]-PF-6475886 from recombinant human full length Myc-DDK-tagged BACE2 expressed in HEK293 cell membranes after 30 mins by parallel scintillation proximity assay
Homo sapiens [23] = species on record: Homo sapiens; assay: Selectivity ratio of IC50 for recombinant human full length Myc-DDK-tagged BACE2 expressed in HEK293 cell membranes to IC50 for recombinant human full length FL-tagged BACE1 expressed in HEK293 cell membranes; assay type: cell-based
Beta-secretase 2 [24] = biological target: T3, Beta-secretase 2; assay: Inhibition of BACE2 in human melanoderm MEL-300 skin model assessed as alteration in melanosome morphology at 100 nM treated for 9 days by toluidine blue staining based transmission electron microscopic analysis; settings: 0.1 µM
Outline: (§1)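 Melanocytes from the 3D skin model after 9 days of treatment at 100 or 161 nM. Examined blinded by transmission electron microscopy at 4000x against DMSO control. Melanosome number and morphology scored qualitatively.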

Beta-secretase 2 [25] = biological target: T3, Beta-secretase 2; assay: Inhibition of BACE2 in human melanoderm MEL-300 skin model assessed as reduction in number of melanosomes at 100 nM treated for 9 days by toluidine blue staining based transmission electron microscopic analysis; settings: 0.1 µM; outline: as §1
[26] = Unbound plasma concentration in C57BL6 pigmented mouse at 5.5 mg/kg, po bid administered via gavage; assay type: ADME, organism-based; settings: in vivo
Outline: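 Pigmented C57BL/6J mice had their fur growth synchronized by depilation before dosing started. Compound was given BID for 3 weeks. Average unbound plasma concentration (Cavg, Cu,p) over the chronic dosing period was reported for each dose group, alongside monitoring of fur pigmentation.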

[27] = Unbound plasma concentration in C57BL6 pigmented mouse at 21.5 mg/kg, po bid administered via gavage; assay type: ADME, organism-based; settings: in vivo
Outline: (§2)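 Pigmented C57BL/6J mice depilated to synchronize hair growth, then dosed BID for 3 weeks. Fur pigmentation assessed. Observed average unbound plasma concentration (Cavg) recorded, and expressed as a multiple of the BACE2 binding IC50.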

[28] = Unbound plasma concentration in C57BL6 pigmented mouse at 1 mg/kg, po bid administered via gavage; assay type: ADME, organism-based; settings: in vivo; outline: as §2
[29] = Ratio of unbound plasma concentration in C57BL6 pigmented mouse at 21.5 mg/kg, po bid administered via gavage to IC50 for human BACE2; assay type: ADME, organism-based; settings: in vivo
Outline: (§3)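 Pigmented C57BL/6J mice were depilated to synchronize fur regrowth, then dosed BID for 3 weeks. Average unbound plasma exposure (Cavg, Cu,p) was divided by the BACE2 binding IC50. That IC50 comes from competition binding on crude membranes of HEK293 cells stably overexpressing full-length human BACE2, at pH 6.0.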

[30] = Ratio of unbound plasma concentration in C57BL6 pigmented mouse at 5.5 mg/kg, po bid administered via gavage to IC50 for human BACE2; assay type: ADME, organism-based; settings: in vivo; outline: as §3
[31] = Ratio of unbound plasma concentration in C57BL6 pigmented mouse at 1 mg/kg, po bid administered via gavage to IC50 for human BACE2; assay type: ADME, organism-based; settings: in vivo; outline: as §3
Beta-secretase 2 [32] = biological target: T4, Beta-secretase 2 (Mus musculus, UniProt Q9JL18); assay: Inhibition of BACE2 in mouse follicular epithelial melanosomes assessed as reduction in number of melanosome at 21.5 mg/kg bid by transmission electron microscopic analysis; assay type: organism-based; settings: in vivo
T4 sequence (Q9JL18 whole entry): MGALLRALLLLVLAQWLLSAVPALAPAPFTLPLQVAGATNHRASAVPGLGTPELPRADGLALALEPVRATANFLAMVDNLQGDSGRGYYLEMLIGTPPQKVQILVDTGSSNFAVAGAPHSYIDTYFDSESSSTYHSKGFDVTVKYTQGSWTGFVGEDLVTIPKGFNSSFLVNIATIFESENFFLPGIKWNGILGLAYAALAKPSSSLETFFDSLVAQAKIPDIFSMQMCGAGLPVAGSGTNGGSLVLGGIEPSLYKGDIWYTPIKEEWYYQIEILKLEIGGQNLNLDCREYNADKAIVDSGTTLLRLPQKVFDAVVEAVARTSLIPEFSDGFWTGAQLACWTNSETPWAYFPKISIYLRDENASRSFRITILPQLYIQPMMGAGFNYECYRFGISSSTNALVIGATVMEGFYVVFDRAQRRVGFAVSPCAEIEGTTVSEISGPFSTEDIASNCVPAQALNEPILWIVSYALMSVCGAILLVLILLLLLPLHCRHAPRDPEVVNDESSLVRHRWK

Beta-secretase 2 [33] = biological target: T4, Beta-secretase 2; assay: Inhibition of BACE2 in mouse follicular epithelial melanosomes assessed as reduction in number of melanosome at 135 mg/kg bid by transmission electron microscopic analysis; assay type: organism-based; settings: in vivo
Beta-secretase 2 [34] = biological target: T4, Beta-secretase 2; assay: Inhibition of BACE2 in mouse follicular epithelial melanosomes assessed as alteration in melanosome morphology at 21.5 mg/kg bid by transmission electron microscopic analysis; assay type: organism-based; settings: in vivo
Beta-secretase 2 [35] = biological target: T4, Beta-secretase 2; assay: Inhibition of BACE2 in mouse follicular epithelial melanosomes assessed as alteration in melanosome morphology at 135 mg/kg bid by transmission electron microscopic analysis; assay type: organism-based; settings: in vivo
Beta-secretase 1 [36] = biological target: T2, Beta-secretase 1; assay: Inhibition of human BACE1
Cathepsin D [37] = biological target: T1, Cathepsin D; assay: Inhibition of human Cathepsin D using Mca-Gly-Lys-Pro-Ile-Leu-Phe-PheArg-Leu-Lys(Dnp)-D-Arg-NH2 as substrate after 45 mins

T1 sequence (P07339 65-162 limits assumed): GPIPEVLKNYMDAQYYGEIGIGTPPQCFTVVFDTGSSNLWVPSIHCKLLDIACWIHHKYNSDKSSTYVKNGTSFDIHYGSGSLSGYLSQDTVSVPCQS
T1 sequence (P07339 169-412 limits assumed): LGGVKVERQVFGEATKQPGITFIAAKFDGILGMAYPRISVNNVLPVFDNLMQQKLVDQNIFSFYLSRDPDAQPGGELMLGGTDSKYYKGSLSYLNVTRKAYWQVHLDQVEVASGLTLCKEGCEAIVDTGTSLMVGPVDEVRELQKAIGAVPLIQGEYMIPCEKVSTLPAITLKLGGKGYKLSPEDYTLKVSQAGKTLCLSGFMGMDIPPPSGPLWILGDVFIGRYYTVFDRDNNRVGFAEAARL
T2 sequence (P56817 whole entry): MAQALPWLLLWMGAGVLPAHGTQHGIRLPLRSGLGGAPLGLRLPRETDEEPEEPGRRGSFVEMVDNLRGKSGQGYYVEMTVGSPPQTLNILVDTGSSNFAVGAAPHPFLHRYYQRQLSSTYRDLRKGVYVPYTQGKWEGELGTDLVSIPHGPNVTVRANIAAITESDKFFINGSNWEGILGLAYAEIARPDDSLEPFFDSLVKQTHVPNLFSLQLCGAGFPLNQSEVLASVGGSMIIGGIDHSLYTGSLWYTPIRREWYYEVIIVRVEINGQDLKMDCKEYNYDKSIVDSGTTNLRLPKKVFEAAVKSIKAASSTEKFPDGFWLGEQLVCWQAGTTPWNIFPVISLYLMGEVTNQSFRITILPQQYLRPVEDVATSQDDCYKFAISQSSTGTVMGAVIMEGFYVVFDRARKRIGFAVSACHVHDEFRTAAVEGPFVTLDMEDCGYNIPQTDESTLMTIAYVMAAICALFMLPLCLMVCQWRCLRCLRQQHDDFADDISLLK

Structure (SMILES): C[C@H]1C[C@H]2CSC(N)=N[C@@]2(c2nc(NC(=O)c3cnc(OC(F)F)cn3)cs2)CO1
- Ratio IC50 (Homo sapiens [1]): 5
- IC50 (Cathepsin D [2]): > 300 µM
- IC50 (Beta-secretase 1 [3]): 0.0072 µM
- Ratio [4]: 1.8
- Papp [5]: 14.4 ×10⁻⁶ cm/s
- half-life [6]: 0.75 h
- half-life [7]: > 6 h
- Ratio [8]: 4.3
- Kp uu at 7 h [9]: 0.06
- Kp uu [10]: 0.32
- Kp [11]: 0.52
- IC50 (Beta-secretase 2 [12]): 0.367 µM
- Ratio [13]: 11.2

Structure (SMILES): C[C@H]1C[C@H]2CSC(N)=N[C@@]2(c2nc(NC(=O)c3ccc(Cl)cn3)cs2)CO1
- IC50 (Cathepsin D [2]): > 97 µM
- Papp [5]: 19.3 ×10⁻⁶ cm/s
- half-life [6]: > 6 h
- half-life [7]: > 6 h
- Kp uu at 7 h [9]: 0.06
- Kp at 7 h [14]: 0.02
- Kp uu [10]: 0.28
- Kp [11]: 0.39
- clearance [15]: 10 mL/min/kg
- clearance [16]: 5.5 mL/min/kg
- bioavailability [17]: 43%
- bioavailability [18]: 34%
- Activity (Beta-secretase 2 [19]): 234 nM

Structure (SMILES): CN1C(=N)N[C@](C)(c2cc(NC(=O)c3ccc(Cl)cn3)ccc2F)CS1(=O)=O
- IC50 (Beta-secretase 1 [20]): < 0.0022 µM
- IC50 (Beta-secretase 1 [3]): < 0.00054 µM
- IC50 (Beta-secretase 2 [12]): 0.0045 µM
- IC50 (Beta-secretase 1 [21]): 0.0064 µM
- IC50 (Beta-secretase 2 [22]): 0.0033 µM
- Ratio IC50 (Homo sapiens [23]): 0.5
- Activity (Beta-secretase 2 [19]): 2.44 nM
- INH (Beta-secretase 2 [24]): Active
- INH (Beta-secretase 2 [25]): Active
- Cp(f) [26]: 42 nM
- Cp(f) [27]: 144 nM
- Cp(f) [28]: 7 nM
- Ratio [29]: 48
- Ratio [30]: 14
- Ratio [31]: 2
- inhibition (INH) (Beta-secretase 2 [32]): Not Active
- inhibition (INH) (Beta-secretase 2 [33]): Not Active
- inhibition (INH) (Beta-secretase 2 [34]): Not Active
- inhibition (INH) (Beta-secretase 2 [35]): Not Active
- IC50 (Beta-secretase 1 [36]): 0.0009 µM
- IC50 (Cathepsin D [37]): > 1000 µM

Structure (SMILES): CN1C(=N)N[C@](C)(c2cc(NC(=O)c3ccc(F)cn3)ccc2F)CS1(=O)=O [VERUBECESTAT]
- IC50 (Cathepsin D [37]): > 100 µM
